Test results reported in ChEMBL document CHEMBL4190329, “Design, Synthesis, and Biological Evaluation of the First c-Met/HDAC Inhibitors Based on Pyridazinone Derivatives” (ACS Med Chem Lett, 2017).
Active and inactive are the calls of the source. The rule behind the calls is not given here.

Legend:
[1] = tested on: EBC-1; test: Antiproliferative activity against human EBC1 cells after 72 hrs by SRB assay; assay type: functional, cell-based; conditions: EBC-1, 72 h
[2] = biological target: T1, Histone deacetylase 1 (Homo sapiens, UniProt Q13547); test: Inhibition of recombinant human full length HDAC1 expressed in baculovirus infected Sf9 insect cells using biotinylated lysine 9 acetylated histone H3 (1 to 21 residues) as substrate incubated for 5 mins followed by substrate addition measured after 60 mins by HTRF assay
[3] = biological target: T2, Hepatocyte growth factor receptor (Homo sapiens, UniProt P08581); test: Inhibition of recombinant human His-tagged c-Met cytoplasmic domain (956 to 1390 residues) expressed in baculovirus expression system using poly (Glu,Tyr)4:1 as substrate after 60 mins by spectrophotometric analysis
[4] = tested on: HCT-116; test: Antiproliferative activity against human HCT116 cells after 72 hrs by SRB assay; assay type: functional, cell-based; conditions: HCT-116, 72 h
[5] = biological target: T2, Hepatocyte growth factor receptor; test: Inhibition of c-MET in human EBC1 cells assessed as decrease in Akt phosphorylation at Ser473 residues after 24 hrs by Western blot analysis; assay type: cell-based
How it was run: (§1)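 Intact EBC-1 cells were treated with the compound at several concentrations for 24 h. Protein levels were then read by immunoblotting with specific antibodies.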

[6] = biological target: T1, Histone deacetylase 1; test: Inhibition of HDAC1 in human EBC1 cells assessed as increase in acetyl-Histone H3 levels at Lys9/Lys14 residues at 0.01 to 10 uM after 24 hrs by Western blot analysis; assay type: cell-based; how it was run: as §1
[7] = biological target: T1, Histone deacetylase 1; test: Potency index, ratio of chidamide IC50 to compound IC50 for recombinant human full length HDAC1 expressed in baculovirus infected Sf9 insect cells
[8] = biological target: T1, Histone deacetylase 1; test: Inhibition of HDAC1 in human EBC1 cells assessed as increase in p21 levels at 0.01 to 10 uM after 24 hrs by Western blot analysis; assay type: cell-based; how it was run: as §1
[9] = biological target: T3, Protein deacetylase HDAC6 (Homo sapiens) (UniProt Q9UBN7); test: Inhibition of HDAC6 in human EBC1 cells assessed as […] in acetyl alpha-tubulin level at Lys40 at 0.01 to 10 uM after 24 hrs by Western blot analysis; assay type: cell-based
T3 sequence (whole entry): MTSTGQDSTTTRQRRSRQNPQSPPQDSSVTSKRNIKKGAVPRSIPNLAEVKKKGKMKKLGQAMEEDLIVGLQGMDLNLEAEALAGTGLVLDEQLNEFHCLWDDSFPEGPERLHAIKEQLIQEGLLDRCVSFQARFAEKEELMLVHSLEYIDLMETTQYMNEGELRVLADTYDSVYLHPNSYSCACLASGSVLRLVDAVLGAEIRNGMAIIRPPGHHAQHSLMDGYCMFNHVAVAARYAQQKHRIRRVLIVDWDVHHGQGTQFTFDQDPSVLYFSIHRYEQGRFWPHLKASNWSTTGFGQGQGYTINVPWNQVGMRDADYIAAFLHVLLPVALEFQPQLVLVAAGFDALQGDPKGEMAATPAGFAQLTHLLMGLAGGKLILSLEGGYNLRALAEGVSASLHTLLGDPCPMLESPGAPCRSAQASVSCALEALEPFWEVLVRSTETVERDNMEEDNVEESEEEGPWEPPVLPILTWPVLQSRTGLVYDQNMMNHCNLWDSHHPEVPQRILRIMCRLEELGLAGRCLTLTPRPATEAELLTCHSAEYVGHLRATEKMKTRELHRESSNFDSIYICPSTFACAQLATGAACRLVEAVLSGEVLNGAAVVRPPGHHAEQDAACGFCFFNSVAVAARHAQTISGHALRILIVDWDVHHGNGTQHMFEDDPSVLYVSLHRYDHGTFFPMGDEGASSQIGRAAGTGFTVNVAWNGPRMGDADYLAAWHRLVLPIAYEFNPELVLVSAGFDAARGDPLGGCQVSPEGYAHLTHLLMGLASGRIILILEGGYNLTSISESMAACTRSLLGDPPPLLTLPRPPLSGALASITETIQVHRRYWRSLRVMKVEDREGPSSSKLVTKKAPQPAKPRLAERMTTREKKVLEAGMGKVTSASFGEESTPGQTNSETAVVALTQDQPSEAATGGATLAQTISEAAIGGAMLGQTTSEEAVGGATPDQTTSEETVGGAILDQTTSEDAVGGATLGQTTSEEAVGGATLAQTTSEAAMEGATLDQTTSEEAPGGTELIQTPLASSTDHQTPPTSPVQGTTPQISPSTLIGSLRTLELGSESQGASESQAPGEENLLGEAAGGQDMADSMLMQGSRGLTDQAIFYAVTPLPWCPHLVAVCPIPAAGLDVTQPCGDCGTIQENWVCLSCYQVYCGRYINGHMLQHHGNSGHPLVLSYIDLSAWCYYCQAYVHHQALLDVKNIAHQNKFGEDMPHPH

[10] = biological target: T2, Hepatocyte growth factor receptor; test: Inhibition of c-MET in human EBC1 cells assessed as decrease in Erk1/2 phosphorylation at Thr202/Tyr204 residues after 24 hrs by Western blot analysis; assay type: cell-based; how it was run: as §1
[11] = biological target: T2, Hepatocyte growth factor receptor; test: Inhibition of phosphorylation of c-MET at Tyr1234/1235 residues in human EBC1 cells after 24 hrs by Western blot analysis; assay type: cell-based; how it was run: as §1

T2 sequence (P08581 whole entry, the tested form may be a part): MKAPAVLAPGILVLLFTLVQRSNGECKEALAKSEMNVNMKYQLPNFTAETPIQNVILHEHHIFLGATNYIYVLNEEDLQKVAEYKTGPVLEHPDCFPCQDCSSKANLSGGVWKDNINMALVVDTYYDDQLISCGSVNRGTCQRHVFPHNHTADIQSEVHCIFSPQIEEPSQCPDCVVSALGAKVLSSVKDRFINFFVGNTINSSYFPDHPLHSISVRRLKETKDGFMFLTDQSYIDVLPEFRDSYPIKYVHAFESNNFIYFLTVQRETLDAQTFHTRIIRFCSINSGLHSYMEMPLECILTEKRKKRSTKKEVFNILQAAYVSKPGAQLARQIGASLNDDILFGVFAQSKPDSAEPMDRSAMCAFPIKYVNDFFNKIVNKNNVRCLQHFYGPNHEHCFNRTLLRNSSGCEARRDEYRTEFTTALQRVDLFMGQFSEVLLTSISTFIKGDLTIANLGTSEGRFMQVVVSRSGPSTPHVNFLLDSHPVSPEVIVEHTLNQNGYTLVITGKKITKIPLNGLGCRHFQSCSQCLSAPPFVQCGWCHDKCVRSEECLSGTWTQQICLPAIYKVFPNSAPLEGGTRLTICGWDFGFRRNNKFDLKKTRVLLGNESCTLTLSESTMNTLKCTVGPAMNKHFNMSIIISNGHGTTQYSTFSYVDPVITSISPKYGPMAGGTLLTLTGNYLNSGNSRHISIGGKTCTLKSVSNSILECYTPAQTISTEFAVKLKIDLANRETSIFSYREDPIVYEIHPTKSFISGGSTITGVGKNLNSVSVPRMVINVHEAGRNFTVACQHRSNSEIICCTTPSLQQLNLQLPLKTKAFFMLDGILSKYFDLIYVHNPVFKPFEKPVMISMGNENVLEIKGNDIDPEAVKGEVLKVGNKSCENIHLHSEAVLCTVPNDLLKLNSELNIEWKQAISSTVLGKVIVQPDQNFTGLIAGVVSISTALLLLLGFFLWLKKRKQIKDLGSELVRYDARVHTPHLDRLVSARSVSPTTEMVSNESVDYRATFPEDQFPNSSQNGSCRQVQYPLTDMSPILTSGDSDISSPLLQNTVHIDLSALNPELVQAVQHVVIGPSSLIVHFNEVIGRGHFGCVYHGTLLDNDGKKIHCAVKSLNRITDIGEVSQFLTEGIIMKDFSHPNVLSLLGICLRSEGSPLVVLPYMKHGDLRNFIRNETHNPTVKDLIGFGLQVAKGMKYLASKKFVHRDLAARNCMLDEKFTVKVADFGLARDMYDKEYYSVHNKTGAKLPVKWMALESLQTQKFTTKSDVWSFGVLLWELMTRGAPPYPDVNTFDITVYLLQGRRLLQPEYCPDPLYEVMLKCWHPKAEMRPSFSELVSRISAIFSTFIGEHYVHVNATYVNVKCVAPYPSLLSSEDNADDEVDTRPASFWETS
T1 sequence (Q13547 whole entry, the tested form may be a part): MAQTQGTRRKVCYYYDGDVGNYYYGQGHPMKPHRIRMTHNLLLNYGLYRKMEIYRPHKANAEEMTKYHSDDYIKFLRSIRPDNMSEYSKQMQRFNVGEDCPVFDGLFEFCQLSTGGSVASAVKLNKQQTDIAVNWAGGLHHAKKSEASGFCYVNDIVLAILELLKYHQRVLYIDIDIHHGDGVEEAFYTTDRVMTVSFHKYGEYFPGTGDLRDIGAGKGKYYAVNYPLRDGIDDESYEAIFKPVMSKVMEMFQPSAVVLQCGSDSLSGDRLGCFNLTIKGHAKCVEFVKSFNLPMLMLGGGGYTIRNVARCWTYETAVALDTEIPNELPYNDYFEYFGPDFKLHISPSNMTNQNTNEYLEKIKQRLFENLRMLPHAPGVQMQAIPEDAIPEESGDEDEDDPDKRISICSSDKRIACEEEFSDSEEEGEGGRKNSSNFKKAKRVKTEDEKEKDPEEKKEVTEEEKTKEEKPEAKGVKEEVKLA

Structure (SMILES)	IC50 [1] [nM]	IC50 [2] [nM]	IC50 [3] [nM]	IC50 [4] [nM]	inhibition [5]	inhibition [6]	Ratio IC50 [7]	inhibition [8]	inhibition [9]	inhibition [10]	inhibition [11]
Cn1cc(-c2ccc(=O)n(CCOc3ccnc4cc(OCc5ccc(C(=O)Nc6ccccc6N)cc5)ccc34)n2)cn1	42	156	0.44	1800	–	–	–	–	–	–	–
CC(=O)CCCCCOc1ccc2c(OCCn3nc(-c4cnn(C)c4)ccc3=O)ccnc2c1	25	> 1000	1	> 10000	–	–	–	–	–	–	–
Cn1cc(-c2ccc(=O)n(CCOc3ccnc4cc(C(=O)Nc5ccccc5N)ccc34)n2)cn1	> 10000	> 1000	37	> 10000	–	–	–	–	–	–	–
Cn1cc(-c2ccc(=O)n(CCOc3ccnc4cc(OCc5ccc(/C=C/C(=O)Nc6ccccc6N)cc5)ccc34)n2)cn1	490	> 1000	1.1	> 10000	–	–	–	–	–	–	–
CNC(=O)CCCCCOc1ccc2c(OCCn3nc(-c4cnn(C)c4)ccc3=O)ccnc2c1	79	> 1000	1.2	> 10000	–	–	–	–	–	–	–
Cn1cc(-c2ccc(=O)n(CCOc3ccnc4cc(OCCCCCC(=O)Nc5ccccc5N)ccc34)n2)cn1	370	221	0.96	7000	–	–	–	–	–	–	–
Cn1cc(-c2ccc(=O)n(CCOc3ccnc4cc(OCCCCCC(=O)NO)ccc34)n2)cn1	460	216	0.73	> 10000	–	–	–	–	–	–	–
Cn1cc(-c2ccc(=O)n(CCOc3ccnc4cc(OCCCOc5ccc(C(=O)Nc6ccccc6N)nc5)ccc34)n2)cn1	58	38	0.71	1300	Dose-dependent effect	Active	4	Active	inactive	Dose-dependent effect	Dose-dependent effect
Cn1cc(-c2ccc(=O)n(CCOc3ccnc4cc(-c5ccc(C(=O)Nc6ccccc6N)s5)ccc34)n2)cn1	120	467	1.3	> 10000	–	–	–	–	–	–	–
Cn1cc(-c2ccc(=O)n(CCOc3ccnc4cc(OCCCC(=O)NO)ccc34)n2)cn1	870	> 1000	1	> 10000	–	–	–	–	–	–	–
Cn1cc(-c2ccc(=O)n(CCOc3ccnc4cc(Nc5ccc(C(=O)Nc6ccccc6N)nc5)ccc34)n2)cn1	450	129	3.7	> 10000	–	–	–	–	–	–	–
Cn1cc(-c2ccc(=O)n(CCOc3ccnc4cc(OCCCCCCC(=O)NO)ccc34)n2)cn1	210	18	0.54	> 10000	–	–	–	–	–	–	–
Cn1cc(-c2ccc(=O)n(CCOc3ccnc4cc(OCCCCC(=O)NO)ccc34)n2)cn1	370	> 1000	0.96	> 10000	–	–	–	–	–	–	–
Nc1cc(F)ccc1NC(=O)c1ccc(CNC(=O)/C=C/c2cccnc2)cc1 [TUCIDINOSTAT]	2900	–	–	7800	–	–	–	–	–	–	–
Cn1cc(-c2ccc(=O)n(CCOc3ccnc4cc(OCc5ccc(/C=C/C(=O)Nc6ccccc6N)nc5)ccc34)n2)cn1	46	625	0.63	7900	–	–	–	–	–	–	–
Cn1cc(-c2ccc(=O)n(CCOc3ccnc4cc(OCCCCCS)ccc34)n2)cn1	640	329	1.5	> 10000	–	–	–	–	–	–	–
Cn1cc(-c2ccc(=O)n(CCOc3ccnc4cc(OCc5ccc(CCC(=O)Nc6ccccc6N)cc5)ccc34)n2)cn1	210	> 1000	5.1	> 10000	–	–	–	–	–	–	–
O=c1ccc(-n2ccc3ccc(F)cc32)nn1CCOc1ccnc2cc(OCCCN3CCOCC3)ccc12	60	> 1000	0.84	> 10000	–	–	–	–	–	–	–
